Measurements taken from ChEMBL document CHEMBL3822380, “Simple avarone mimetics as selective agents against multidrug resistant cancer cells” (Eur J Med Chem, 2016).
In brackets after ≈: the same amount, converted by molar mass. Activity calls are given as the source filed them.

Experiments:
NCI-H460 [1] = test: Induction of apoptosis in human NCI-H460 cells assessed as dead cells at 25 uM after 72 hrs by annexin-V/propidium iodide staining-based flow cytometric analysis (reference value: 1.2%); type: functional
NCI-H460 [2] = test: Cytotoxicity against multidrug resistant human NCI-H460 cells after 72 hrs by MTT assay; type: functional, cell-based; conditions: NCI-H460, 72 h
Procedure, shortened: (§1)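 Seeding in 96-well plates at 1000 (NCI-H460), 2000 (NCI-H460/R) or 4000 (HaCaT) cells/well, treated after 24 h for 72 h. MTT at 0.4 mg/mL final, 4 h at 37 °C. Formazan dissolved in DMSO, absorbance read at 540 nm. Inhibition % = (1 − A treated/A untreated)×100. IC30 and IC50 obtained by linear regression.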

NCI-H460 [3] = test: Induction of apoptosis in multidrug resistant human NCI-H460 cells assessed as dead cells at 25 uM after 72 hrs by annexin-V/propidium iodide staining-based flow cytometric analysis (reference value: 1.5%); type: functional
Saccharomyces cerevisiae = test: Antifungal activity against Saccharomyces cerevisiae ATCC 9763 by broth microdilution method; type: functional
Procedure, shortened: (§2)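 Broth microdilution per NCCLS. Compounds dissolved in DMSO as 10 mg/mL stock, diluted in Mueller Hinton broth (bacteria) or Sabouraud dextrose broth (fungi). Amikacin served as the positive control for bacteria and nystatin for fungi.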

NCI-H460 [4] = test: Induction of apoptosis in human NCI-H460 cells assessed as late apoptotic/necrotic cells at 25 uM after 72 hrs by annexin-V/propidium iodide staining-based flow cytometric analysis (reference value: 0.2%); type: functional
Micrococcus luteus [5] = test: Antibacterial activity against Micrococcus luteus ATCC 10240 by broth microdilution method; type: functional; procedure, shortened: as §2
NCI-H460 [6] = test: Induction of apoptosis in human NCI-H460 cells assessed as early apoptotic cells at 25 uM after 72 hrs by annexin-V/propidium iodide staining-based flow cytometric analysis (reference value: 0.3%); type: functional
Aspergillus brasiliensis = test: Antifungal activity against Aspergillus brasiliensis ATCC 16404 by broth microdilution method; type: functional; procedure, shortened: as §2
HaCaT [7] = test: Cytotoxicity against human HaCaT cells after 72 hrs by MTT assay; type: cell-based; conditions: for IC50: Homo sapiens, HaCaT; for IC30: human, hacat; procedure, shortened: as §1
HaCaT [8] = test: Induction of apoptosis in human HaCaT cells assessed as dead cells at 25 uM after 72 hrs by annexin-V/propidium iodide staining-based flow cytometric analysis (reference value: 2.8%); type: cell-based
NCI-H460 [9] = test: Cytotoxicity against human NCI-H460 cells after 72 hrs by MTT assay; type: functional, cell-based; conditions: NCI-H460, 72 h; procedure, shortened: as §1
Pseudomonas aeruginosa = test: Antibacterial activity against Pseudomonas aeruginosa ATCC 9027 by broth microdilution method; type: functional; procedure, shortened: as §2
Candida albicans = test: Antifungal activity against Candida albicans ATCC 10231 by broth microdilution method; type: functional; procedure, shortened: as §2
Bacillus spizizenii = test: Antibacterial activity against Bacillus subtilis ATCC 6633 by broth microdilution method; type: functional; procedure, shortened: as §2
[10] = Selectivity ratio of IC30/IC50 for human HaCaT cells to IC30/IC50 for human NCI-H460 cells; type: ADME, cell-based; conditions: HaCaT cells versus NCI-H460 cells
Procedure, shortened: (§3)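 Fold threshold of 1.5 used to call selectivity to cancer cells, resistance, or selectivity to MDR cells.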

Kocuria rhizophila = test: Antibacterial activity against Kocuria rhizophila ATCC 9341 by broth microdilution method; type: functional; conditions: DC2201; procedure, shortened: as §2
NCI-H460 [11] = test: Induction of apoptosis in multidrug resistant human NCI-H460 cells assessed as early apoptotic cells at 25 uM after 72 hrs by annexin-V/propidium iodide staining-based flow cytometric analysis (reference value: 1.1%); type: functional
Proteus hauseri = test: Antibacterial activity against Proteus hauseri ATCC 13315 by broth microdilution method; type: functional; procedure, shortened: as §2
NCI-H460 [12] = test: Induction of apoptosis in multidrug resistant human NCI-H460 cells assessed as late apoptotic/necrotic cells at 25 uM after 72 hrs by annexin-V/propidium iodide staining-based flow cytometric analysis (reference value: 1%); type: functional
HaCaT [13] = test: Induction of apoptosis in human HaCaT cells assessed as late apoptotic/necrotic cells at 25 uM after 72 hrs by annexin-V/propidium iodide staining-based flow cytometric analysis (reference value: 0.2%); type: cell-based
NCI-H460 [14] = test: Induction of apoptosis in multidrug resistant human NCI-H460 cells assessed as live cells at 25 uM after 72 hrs by annexin-V/propidium iodide staining-based flow cytometric analysis (reference value: 96.4%); type: functional
NCI-H460 [15] = test: Induction of superoxide anion generation in multidrug resistant human NCI-H460 cells at 25 uM after 72 hrs by DHE staining-based flow cytometric analysis relative to control; type: functional, cell-based
Procedure, shortened: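 Seeded as for cell death (50,000 or 100,000 cells/well), treated 72 h at 25 µM, with CDDP 5 µM as control. Adherent cells trypsinized and loaded with 1 µM DHE for 30 min at 37 °C in the dark, then washed twice in PBS. Flow cytometry at ex 488/em 585 nm (FL2-H). Mean fluorescence intensity corrected for autofluorescence and compared with untreated control.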

HaCaT [16] = test: Induction of apoptosis in human HaCaT cells assessed as early apoptotic cells at 25 uM after 72 hrs by annexin-V/propidium iodide staining-based flow cytometric analysis (reference value: 0.2%); type: cell-based
Salmonella enteritidis = test: Antibacterial activity against Salmonella enterica subsp. enterica serovar Enteritidis ATCC 13076 by broth microdilution method; type: functional; procedure, shortened: as §2
NCI-H460 [17] = test: Induction of apoptosis in human NCI-H460 cells assessed as live cells at 25 uM after 72 hrs by annexin-V/propidium iodide staining-based flow cytometric analysis (reference value: 98.3%); type: functional
[18] = Induction of apoptosis in human HaCaT cells assessed as live cells at 25 uM after 72 hrs by annexin-V/propidium iodide staining-based flow cytometric analysis (reference value: 96.8%); type: cell-based; conditions: read-out: Activity
[19] = Selectivity ratio of IC30/IC50 for human HaCaT cells to IC30/IC50 for multidrug resistant human NCI-H460 cells; type: ADME, cell-based; conditions: HaCaT cells versus multidrug resistant NCI-H460 cells; procedure, shortened: as §3
Micrococcus luteus [20] = test: Antibacterial activity against Micrococcus luteus ATCC 4698 by broth microdilution method; type: functional; conditions: NCTC 2665; procedure, shortened: as §2
Clostridium sporogenes = test: Antibacterial activity against Clostridium sporogenes ATCC 19404 by broth microdilution method; type: functional; procedure, shortened: as §2
NCI-H460 [21] = test: Selectivity ratio of IC30/IC50 for human NCI-H460 cells to IC30/IC50 for multidrug resistant human NCI-H460 cells; type: functional; procedure, shortened: as §3
Staphylococcus aureus = test: Antibacterial activity against Staphylococcus aureus ATCC 6538 by broth microdilution method; type: functional; procedure, shortened: as §2
Escherichia coli = test: Antibacterial activity against Escherichia coli ATCC 25922 by broth microdilution method; type: functional; procedure, shortened: as §2

Row | SMILES | Activity (NCI-H460 [1]) [%] | IC30 (NCI-H460 [2]) [µM] | IC50 (NCI-H460 [2]) [µM] | Activity (NCI-H460 [3]) [%] | Activity (NCI-H460 [4]) [%] | Activity (NCI-H460 [6]) [%] | IC50 (HaCaT [7]) [µM] | IC30 (HaCaT [7]) [µM] | Activity (HaCaT [8]) [%] | IC30 (NCI-H460 [9]) [µM] | IC50 (NCI-H460 [9]) [µM] | selectivity ratio [10] | Activity (NCI-H460 [11]) [%] | Activity (NCI-H460 [12]) [%] | Activity (HaCaT [13]) [%] | Activity (NCI-H460 [14]) [%] | Activity (NCI-H460 [15]) | Activity (HaCaT [16]) [%] | Activity (NCI-H460 [17]) [%] | selectivity ratio [19] | other results
1 | CC(C)(C)C1=CC(=O)C(NCCc2ccccc2)=CC1=O | 13 | 11 | 33 | 14.1 | 5.4 | 0.8 | > 100 | > 100 | 8.3 | 17 | 35 | ≤ 1.5 | 1.3 | 3.6 | 1.7 | 81 | inactive | 0.8 | 80.8 | ≤ 1.5 | MIC (Saccharomyces cerevisiae): 2210 µM (≈ 626 µg/mL); MIC (Micrococcus luteus [5]): 4420 µM (≈ 1250 µg/mL); MIC (Aspergillus brasiliensis): 1110 µM (≈ 313 µg/mL); MIC (Pseudomonas aeruginosa): 2210 µM (≈ 626 µg/mL); MIC (Candida albicans): 2210 µM (≈ 626 µg/mL); MIC (Bacillus spizizenii): 4420 µM (≈ 1250 µg/mL); MIC (Kocuria rhizophila): 2210 µM (≈ 626 µg/mL); MIC (Proteus hauseri): 2210 µM (≈ 626 µg/mL); MIC (Salmonella enteritidis): 4420 µM (≈ 1250 µg/mL); viability at 72 h, 25 µM [18]: 89.2%; MIC (Micrococcus luteus [20]): 2210 µM (≈ 626 µg/mL); MIC (Clostridium sporogenes): 2210 µM (≈ 626 µg/mL)
2 | CC1=CCC[C@H]2[C@](C)(CC3=CC(=O)C(NCCc4ccccc4)=CC3=O)[C@@H](C)CC[C@]12C | 7.2 | 10 | 91 | 4.1 | 0.5 | 0.3 | > 100 | 76 | 9.2 | 75 | > 100 | ≤ 1.5 | 0.4 | 0.6 | 1 | 94.9 | inactive | 0.3 | 92 | ≤ 1.5 | selectivity ratio (NCI-H460 [21]): <=1.5; viability at 72 h, 25 µM [18]: 89.5%
3 | CCCCNC1=CC(=O)C(C[C@]2(C)[C@@H](C)CC[C@]3(C)C(C)=CCC[C@@H]23)=CC1=O | – | 24 | > 100 | – | – | – | > 100 | 86 | – | 91 | > 100 | ≤ 1.5 | – | – | – | – | – | – | – | ≤ 1.5 | selectivity ratio (NCI-H460 [21]): <=1.5
4 | CCCCCCCCNC1=CC(=O)C(C(C)(C)C)=CC1=O | 17.3 | 21 | 65 | 14 | 1.7 | 0.1 | > 100 | > 100 | 5.7 | 18 | 70 | ≤ 1.5 | 0.2 | 1.9 | 0.5 | 83.9 | inactive | 0 | 80.9 | ≤ 1.5 | MIC (Saccharomyces cerevisiae): 4300 µM (≈ 1250 µg/mL); MIC (Staphylococcus aureus): 4300 µM (≈ 1250 µg/mL); MIC (Micrococcus luteus [5]): 2150 µM (≈ 626 µg/mL); MIC (Aspergillus brasiliensis): 2150 µM (≈ 626 µg/mL); MIC (Escherichia coli): 4300 µM (≈ 1250 µg/mL); MIC (Pseudomonas aeruginosa): 2150 µM (≈ 626 µg/mL); MIC (Candida albicans): 4300 µM (≈ 1250 µg/mL); MIC (Bacillus spizizenii): 4300 µM (≈ 1250 µg/mL); MIC (Kocuria rhizophila): 4300 µM (≈ 1250 µg/mL); MIC (Proteus hauseri): 2150 µM (≈ 626 µg/mL); MIC (Salmonella enteritidis): 2150 µM (≈ 626 µg/mL); viability at 72 h, 25 µM [18]: 93.8%; MIC (Micrococcus luteus [20]): 4300 µM (≈ 1250 µg/mL); MIC (Clostridium sporogenes): 2150 µM (≈ 626 µg/mL)
